The source made the active and inactive calls. The calls are words filed in the database; no cut-off is given here.
Experiments:
[1] = Antitumor activity against mouse BA/F3 cells expressing BCR-ABL T315I mutant allografted in SCID mouse assessed as increase in median survival at 20 mg/kg/day, po qd for 10 days; format: functional, BaF3
Outline: (§1)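 Ba/F3 Bcr-Abl T315I cells stably carrying firefly luciferase, in saline, were injected i.v. into SCID nude mice (2 × 10^6 cells/0.1 mL). Imaging began 5−7 days later: i.p. D-luciferin, halothane anaesthesia, images after 5 min. Mice were randomised by signal and dosed by oral gavage once daily for 10 days (5, 10, 20 mg/kg/day; imatinib 100 mg/kg; vehicle). Luminescence was quantified; survival by Kaplan−Meier with log-rank test.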

[2] = Antitumor activity against mouse BA/F3 cells expressing BCR-ABL T315I mutant allografted in SCID mouse assessed as increase in median survival at 5 mg/kg/day, po qd for 10 days; format: functional, BaF3; outline: as §1
BaF3 [3] = assay: Antitumor activity against mouse BA/F3 cells expressing BCR-ABL T315I mutant allografted in SCID mouse assessed as suppression of cell proliferation at 1 to 20 mg/kg/day, po qd for 10 days; format: functional, organism-based
BaF3 [4] = assay: Antitumor activity against mouse BA/F3 cells expressing wild type BCR-ABL allografted in SCID mouse assessed as induction of tumor regression at 5 mg/kg/day, po qd for 14 days; format: functional, organism-based
Outline: (§2)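 Ba/F3 cells stably expressing Bcr-Abl (wild type or mutant) were grown in RPMI 1640 with 10% FBS and no IL-3, then suspended in saline (2.5 × 10^7 cells/mL) and given as 0.2 mL s.c. in the right flank. Groups were randomised at 100−200 mm3. Once-daily oral gavage for 14 days in DMSO/Cremophor/ethanol/saline vehicle; reference imatinib 50 or 100 mg/kg/day. Volume L × W²/2 every 2 days; n = 10; t test versus vehicle.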

BaF3 [5] = assay: Antitumor activity against mouse BA/F3 cells expressing wild type BCR-ABL allografted in SCID mouse assessed as inhibition of tumor growth at 1 mg/kg/day, po qd for 14 days; format: functional, organism-based; outline: as §2
BaF3 [6] = assay: Antitumor activity against mouse BA/F3 cells expressing wild type BCR-ABL allografted in SCID mouse assessed as inhibition of tumor growth at 50 to 100 mg/kg/day, po qd for 14 days; format: functional, organism-based; outline: as §2
Mus musculus = assay: Toxicity in human K562 cells xenografted mouse assessed as mortality; format: organism-based; details: in vivo
Outline: (§3)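 K562 cells suspended in normal saline (2.5 × 10^7 cells/mL), 0.2 mL injected subcutaneously into the right flank. Mice were randomised once mean tumour volume reached 100−200 mm3. Oral gavage once daily for 14 days, in 1% DMSO/22.5% Cremophor/7.5% ethanol/69% saline. Tumour volume (L × W²/2) and body weight taken every 2 days; recurrence followed 20 days after dosing stopped. n = 10/group; unpaired t test versus vehicle.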

K562 [7] = assay: Antitumor activity against human K562 cells xenografted in mouse assessed as eradication of tumor at 5 to 10 mg/kg, po qd for 6 days; format: functional, organism-based
K562 [8] = assay: Antitumor activity against human K562 cells xenografted in po dosed mouse assessed as inhibition of tumor growth administered qd for 14 days; format: functional, organism-based; outline: as §3
[9] = Clearance in rat at 25 mg/kg, po; format: ADME, organism-based; parameters: dose 25 mg/kg, route oral; details: in vivo
Outline: (§4)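 Bismesylate salt given to rats as a single iv dose of 5 mg/kg or a single oral dose of 25 mg/kg. Plasma drug levels were followed over time to derive the PK parameters. The 12 h and 24 h plasma levels come from the oral 25 mg/kg dose.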

[10] = Clearance in rat at 5 mg/kg, iv; format: ADME, organism-based; parameters: dose 5 mg/kg, route intravenous; details: in vivo; outline: as §4
Caco-2 = assay: Efflux ratio of permeability from […] in human Caco2 cells; format: ADME, cell-based
[11] = Apparent permeability from apical to basolateral side in human Caco2 cells by LC-MS/MS analysis; format: ADME, cell-based; details: Caco-2
Cytochrome P450 1A2 = Cytochrome P450 1A2 (Homo sapiens, UniProt P05177); assay: Inhibition of human recombinant CYP1A2 at 30 uM after 30 mins; format: ADME; details: recombinant enzyme, 0.5 h
Chain of Cytochrome P450 1A2 (P05177 whole entry): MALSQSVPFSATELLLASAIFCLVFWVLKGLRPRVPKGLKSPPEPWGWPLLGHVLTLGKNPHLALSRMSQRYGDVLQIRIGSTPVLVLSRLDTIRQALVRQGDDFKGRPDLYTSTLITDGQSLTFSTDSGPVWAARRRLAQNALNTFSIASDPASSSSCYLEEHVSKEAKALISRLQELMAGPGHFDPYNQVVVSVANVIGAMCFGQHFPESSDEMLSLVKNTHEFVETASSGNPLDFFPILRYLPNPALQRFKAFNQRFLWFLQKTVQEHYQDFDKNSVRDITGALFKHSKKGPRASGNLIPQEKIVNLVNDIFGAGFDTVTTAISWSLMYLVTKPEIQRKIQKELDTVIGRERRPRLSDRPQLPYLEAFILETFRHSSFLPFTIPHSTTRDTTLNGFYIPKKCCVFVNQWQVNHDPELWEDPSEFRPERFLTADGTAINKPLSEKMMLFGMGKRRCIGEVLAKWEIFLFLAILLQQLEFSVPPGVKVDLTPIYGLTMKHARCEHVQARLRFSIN

Cytochrome P450 2D6 = Cytochrome P450 2D6 (Homo sapiens, UniProt P10635); assay: Inhibition of human recombinant CYP2D6 at 30 uM after 30 mins; format: ADME; details: recombinant enzyme, 0.5 h
Chain of Cytochrome P450 2D6 (P10635 whole entry): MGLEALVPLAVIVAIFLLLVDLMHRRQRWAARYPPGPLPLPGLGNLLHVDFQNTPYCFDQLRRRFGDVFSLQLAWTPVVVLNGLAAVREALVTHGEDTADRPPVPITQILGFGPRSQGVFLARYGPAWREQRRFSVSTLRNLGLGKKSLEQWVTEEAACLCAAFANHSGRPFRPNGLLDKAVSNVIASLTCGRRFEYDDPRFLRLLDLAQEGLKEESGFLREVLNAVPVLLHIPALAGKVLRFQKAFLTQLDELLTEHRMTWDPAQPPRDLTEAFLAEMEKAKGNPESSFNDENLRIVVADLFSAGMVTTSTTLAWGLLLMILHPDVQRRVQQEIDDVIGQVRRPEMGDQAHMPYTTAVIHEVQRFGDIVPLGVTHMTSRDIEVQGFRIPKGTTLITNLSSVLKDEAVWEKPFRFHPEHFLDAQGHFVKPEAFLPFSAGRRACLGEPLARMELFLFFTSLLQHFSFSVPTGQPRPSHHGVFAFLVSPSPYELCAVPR

[12] = Cytotoxicity against human SUP-B15 cells expressing BCR-ABL assessed as growth inhibition after 72 hrs by CCK-8 assay; format: functional, cell-based; details: SUP-B15, 72 h
Outline: (§5)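 Log-phase human leukemia cells were seeded at about 3000 cells/well and treated 24 h later for 72 h. CCK-8 was then incubated with the cells for 3 h and read as OD450 − OD650. Viability was normalized to vehicle wells and cell-free blanks, and IC50 taken as the mean of three experiments.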

K562 [13] = assay: Cytotoxicity against imatinib-resistant human K562 cells expressing BCR-ABL Q252H mutant assessed as growth inhibition after 72 hrs by CCK-8 assay; format: functional, cell-based; details: K562, 72 h
Outline: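 The K562 subline was made imatinib-resistant by 3 months of exposure to imatinib from 0.1 to 5 μM, followed by clonal selection and sequencing to confirm Q252H. Cells were seeded at about 3000 cells/well, treated 24 h later for 72 h, then given CCK-8 for 3 h. Read-out was OD450 − OD650 normalized to vehicle; IC50 is the mean of three experiments.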

[14] = Cytotoxicity against human KU812 cells expressing BCR-ABL assessed as growth inhibition after 72 hrs by CCK-8 assay; format: functional, cell-based; details: KU812, 72 h; outline: as §5
K562 [15] = assay: Cytotoxicity against human K562 cells expressing BCR-ABL assessed as growth inhibition after 72 hrs by CCK-8 assay; format: functional, cell-based; details: K562, 72 h; outline: as §5
[16] = Cytotoxicity against mouse BA/F3 cells expressing BCR-ABL Y253F mutant assessed as growth inhibition after 72 hrs by CCK-8 assay; details: BaF3, 72 h
[17] = Cytotoxicity against mouse BA/F3 cells expressing BCR-ABL L248V mutant assessed as growth inhibition after 72 hrs by CCK-8 assay; details: BaF3, 72 h
[18] = target: Angiopoietin-1 receptor (Homo sapiens) (UniProt Q02763); assay: Binding affinity to TIE2 (unknown origin) at 10 nM after 2 hrs by FRET assay
Chain of Angiopoietin-1 receptor (Homo sapiens) (Q02763 whole entry): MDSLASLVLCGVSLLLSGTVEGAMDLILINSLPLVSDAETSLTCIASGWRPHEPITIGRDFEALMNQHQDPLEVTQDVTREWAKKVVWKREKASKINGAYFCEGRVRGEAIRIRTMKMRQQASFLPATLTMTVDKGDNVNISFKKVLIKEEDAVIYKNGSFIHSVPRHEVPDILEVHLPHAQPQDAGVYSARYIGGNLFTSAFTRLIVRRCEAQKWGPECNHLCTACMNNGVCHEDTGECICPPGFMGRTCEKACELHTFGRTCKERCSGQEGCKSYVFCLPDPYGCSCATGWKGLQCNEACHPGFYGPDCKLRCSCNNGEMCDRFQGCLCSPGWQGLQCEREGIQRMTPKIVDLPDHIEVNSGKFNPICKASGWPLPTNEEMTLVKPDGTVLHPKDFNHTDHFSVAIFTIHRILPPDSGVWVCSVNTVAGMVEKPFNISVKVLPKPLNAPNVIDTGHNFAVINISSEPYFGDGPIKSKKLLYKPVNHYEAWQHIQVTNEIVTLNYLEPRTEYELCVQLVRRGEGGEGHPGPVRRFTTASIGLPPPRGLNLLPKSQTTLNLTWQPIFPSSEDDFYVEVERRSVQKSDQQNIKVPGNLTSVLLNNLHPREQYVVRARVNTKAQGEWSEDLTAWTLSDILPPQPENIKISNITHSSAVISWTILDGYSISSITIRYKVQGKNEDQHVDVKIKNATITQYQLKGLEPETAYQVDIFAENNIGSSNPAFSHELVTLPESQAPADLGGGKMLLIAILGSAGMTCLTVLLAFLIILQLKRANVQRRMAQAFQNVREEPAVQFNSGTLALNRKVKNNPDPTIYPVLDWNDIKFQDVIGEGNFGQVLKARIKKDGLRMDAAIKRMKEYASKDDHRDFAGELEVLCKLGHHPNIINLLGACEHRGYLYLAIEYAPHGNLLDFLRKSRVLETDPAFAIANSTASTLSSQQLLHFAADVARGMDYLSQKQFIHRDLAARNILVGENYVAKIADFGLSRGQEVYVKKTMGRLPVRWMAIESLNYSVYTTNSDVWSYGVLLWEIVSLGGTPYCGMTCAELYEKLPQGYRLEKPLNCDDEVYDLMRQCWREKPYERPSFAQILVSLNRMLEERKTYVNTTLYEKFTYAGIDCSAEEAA

[19] = target: Proto-oncogene tyrosine-protein kinase Src (Homo sapiens) (UniProt P12931); assay: Binding affinity to SRC (unknown origin) at 10 nM after 2 hrs by FRET assay
Chain of Proto-oncogene tyrosine-protein kinase Src (Homo sapiens) (P12931 2-536 limits assumed): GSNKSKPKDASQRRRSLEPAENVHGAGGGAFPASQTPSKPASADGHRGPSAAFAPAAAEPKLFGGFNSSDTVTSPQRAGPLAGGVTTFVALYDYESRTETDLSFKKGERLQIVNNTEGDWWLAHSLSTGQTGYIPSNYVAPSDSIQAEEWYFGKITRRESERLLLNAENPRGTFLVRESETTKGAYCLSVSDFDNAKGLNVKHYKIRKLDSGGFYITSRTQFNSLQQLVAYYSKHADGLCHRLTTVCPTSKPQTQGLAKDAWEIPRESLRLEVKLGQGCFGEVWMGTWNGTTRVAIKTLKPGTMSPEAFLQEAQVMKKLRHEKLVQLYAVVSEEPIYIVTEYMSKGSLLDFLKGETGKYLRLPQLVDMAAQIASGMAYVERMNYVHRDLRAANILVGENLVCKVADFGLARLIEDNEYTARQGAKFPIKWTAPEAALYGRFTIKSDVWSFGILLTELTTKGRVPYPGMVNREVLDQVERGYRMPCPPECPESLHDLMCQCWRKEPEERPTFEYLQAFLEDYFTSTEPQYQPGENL

[20] = target: Platelet-derived growth factor receptor beta (Homo sapiens) (UniProt P09619); assay: Binding affinity to PDGFRbeta (unknown origin) at 10 nM after 2 hrs by FRET assay
Chain of Platelet-derived growth factor receptor beta (Homo sapiens) (P09619 whole entry): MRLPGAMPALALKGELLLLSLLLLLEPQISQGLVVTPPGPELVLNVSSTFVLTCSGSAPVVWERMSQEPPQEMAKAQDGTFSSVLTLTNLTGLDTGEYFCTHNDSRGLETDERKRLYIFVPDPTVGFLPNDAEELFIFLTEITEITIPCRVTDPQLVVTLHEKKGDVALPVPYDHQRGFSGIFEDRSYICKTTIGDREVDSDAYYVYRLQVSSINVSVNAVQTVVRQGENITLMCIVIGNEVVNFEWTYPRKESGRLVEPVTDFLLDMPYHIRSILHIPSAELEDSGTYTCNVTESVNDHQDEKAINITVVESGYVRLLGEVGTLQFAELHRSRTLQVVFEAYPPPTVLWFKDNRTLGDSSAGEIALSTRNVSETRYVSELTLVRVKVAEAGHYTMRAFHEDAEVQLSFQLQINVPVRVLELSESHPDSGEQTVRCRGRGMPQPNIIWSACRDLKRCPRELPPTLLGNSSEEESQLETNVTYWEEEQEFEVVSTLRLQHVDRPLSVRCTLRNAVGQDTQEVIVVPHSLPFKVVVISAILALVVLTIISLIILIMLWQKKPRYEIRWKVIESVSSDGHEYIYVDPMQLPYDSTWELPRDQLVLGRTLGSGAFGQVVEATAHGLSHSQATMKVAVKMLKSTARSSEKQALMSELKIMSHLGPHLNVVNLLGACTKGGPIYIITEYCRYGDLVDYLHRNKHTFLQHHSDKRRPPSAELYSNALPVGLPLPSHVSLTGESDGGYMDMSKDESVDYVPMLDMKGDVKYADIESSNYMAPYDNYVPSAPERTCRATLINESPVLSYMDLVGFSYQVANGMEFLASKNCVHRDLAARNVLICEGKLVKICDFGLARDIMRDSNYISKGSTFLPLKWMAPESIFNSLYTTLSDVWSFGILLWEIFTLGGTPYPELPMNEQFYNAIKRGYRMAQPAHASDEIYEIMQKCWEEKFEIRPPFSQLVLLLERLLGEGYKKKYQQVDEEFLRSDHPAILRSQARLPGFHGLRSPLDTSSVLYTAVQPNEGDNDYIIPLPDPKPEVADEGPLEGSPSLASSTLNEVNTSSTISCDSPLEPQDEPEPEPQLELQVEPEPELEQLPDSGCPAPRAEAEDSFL

[21] = target: Mast/stem cell growth factor receptor Kit (Homo sapiens) (UniProt P10721); assay: Binding affinity to KIT (unknown origin) at 10 nM after 2 hrs by FRET assay
Chain of Mast/stem cell growth factor receptor Kit (Homo sapiens) (P10721 whole entry): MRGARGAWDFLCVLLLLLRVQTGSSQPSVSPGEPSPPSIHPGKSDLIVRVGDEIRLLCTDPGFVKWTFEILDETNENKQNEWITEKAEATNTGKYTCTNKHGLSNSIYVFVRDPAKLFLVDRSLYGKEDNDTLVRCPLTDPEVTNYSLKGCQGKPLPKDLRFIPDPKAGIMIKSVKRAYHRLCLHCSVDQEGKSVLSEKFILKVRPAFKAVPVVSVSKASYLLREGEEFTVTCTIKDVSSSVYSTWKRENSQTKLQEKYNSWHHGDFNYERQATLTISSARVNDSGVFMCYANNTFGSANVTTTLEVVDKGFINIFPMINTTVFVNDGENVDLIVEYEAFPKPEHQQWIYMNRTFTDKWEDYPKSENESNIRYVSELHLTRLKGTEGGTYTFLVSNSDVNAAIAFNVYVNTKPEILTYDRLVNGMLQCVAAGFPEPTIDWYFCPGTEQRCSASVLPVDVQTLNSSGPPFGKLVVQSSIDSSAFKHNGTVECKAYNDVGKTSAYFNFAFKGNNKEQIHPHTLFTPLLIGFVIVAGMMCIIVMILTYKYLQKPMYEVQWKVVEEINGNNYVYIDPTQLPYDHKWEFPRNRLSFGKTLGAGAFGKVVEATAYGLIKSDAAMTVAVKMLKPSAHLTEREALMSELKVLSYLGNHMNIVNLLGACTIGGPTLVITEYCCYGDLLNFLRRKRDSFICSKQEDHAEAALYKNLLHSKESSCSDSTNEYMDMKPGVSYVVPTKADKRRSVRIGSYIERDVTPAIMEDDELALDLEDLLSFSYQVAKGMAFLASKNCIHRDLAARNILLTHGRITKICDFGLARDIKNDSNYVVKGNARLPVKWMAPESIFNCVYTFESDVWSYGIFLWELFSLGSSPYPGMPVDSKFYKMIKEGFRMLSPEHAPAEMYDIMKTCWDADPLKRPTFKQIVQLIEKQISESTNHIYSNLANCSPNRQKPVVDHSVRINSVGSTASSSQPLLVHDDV

[22] = target: Tyrosine-protein kinase ABL1 (Homo sapiens, UniProt P00519, M351T); assay: Inhibition of human recombinant ABL1 M351T mutant expressed in insect cells after 30 mins by FRET assay; format: cell-based
[23] = target: Tyrosine-protein kinase ABL1 (Homo sapiens, UniProt P00519, Q252H); format: cell-based

Question: With Cc1ccc(C(=O)Nc2ccc(CN3CCN(C)CC3)c(C(F)(F)F)c2)cc1C#Cc1cnc2[nH]ncc2c1 [OLVEREMBATINIB] as the molecule, how does the Survival [1] read?
Answer: Its Survival is 31.9 days.

Question: And the Survival [2]?
Answer: The Survival was 23.7 days.

Question: What about the Activity (BaF3 [3]) of the same molecule?
Answer: Its Activity is “Dose-dependent effect”.

Question: What about the Activity (BaF3 [4]) of the same molecule?
Answer: The Activity was “Active”.

Question: What about the TGI (BaF3 [5]) of the same molecule?
Answer: The TGI was “Active”.

Question: And the TGI (BaF3 [6])?
Answer: Its TGI is “Dose-dependent effect”.

Question: What about the Activity (Mus musculus) of the same molecule?
Answer: Its Activity is “Non-toxic”.

Question: And the Activity (K562 [7])?
Answer: The Activity was “Active”.

Question: What about the TGI (K562 [8]) of the same molecule?
Answer: The TGI was “Dose-dependent effect”.

Question: What about the CL/F [9] of the same molecule?
Answer: The CL/F was 60 mL/min/kg.

Question: And the clearance [10]?
Answer: The clearance was 28.3 mL/min/kg.

Question: And the Ratio (Caco-2)?
Answer: The Ratio was 0.9.

Question: And the Papp A→B [11]?
Answer: The Papp A→B was 0.32 ×10⁻⁶ cm/s.

Question: What about the “inhibition (INH)” value (Cytochrome P450 1A2) of the same molecule?
Answer: The value was “Not Active”.

Question: What about the “inhibition (INH)” value (Cytochrome P450 2D6) of the same molecule?
Answer: Its value is “Not Active”.

Question: And the IC50 [12]?
Answer: Its IC50 is 2.5 nM.

Question: What about the IC50 (K562 [13]) of the same molecule?
Answer: The IC50 was 4.5 nM.

Question: What about the IC50 [14] of the same molecule?
Answer: Its IC50 is 0.13 nM.

Question: And the IC50 (K562 [15])?
Answer: The IC50 was 0.2 nM.

Question: What about the IC50 [16] of the same molecule?
Answer: The IC50 was 11 nM.

Question: What about the IC50 [17] of the same molecule?
Answer: The IC50 was 7.3 nM.

Question: And the Activity [18]?
Answer: The Activity was “inactive”.

Question: And the Activity [19]?
Answer: The Activity was “inactive”.

Question: What about the Activity [20] of the same molecule?
Answer: Its Activity is “inactive”.

Question: And the Activity [21]?
Answer: The Activity was “inactive”.

Question: What about the IC50 [22] of the same molecule?
Answer: Its IC50 is 0.29 nM.

Question: And the IC50 [23]?
Answer: Its IC50 is 0.15 nM.
